Laboratory results: ChEMBL document CHEMBL4392833, “Thiazolyl-pyrazole derivatives as potential antimycobacterial agents” (Bioorg Med Chem Lett, 2019)

What was measured:
[1] = test system: Mycobacterium tuberculosis variant bovis; assay: Antitubercular activity against dormant stage of Mycobacterium bovis BCG ATCC 35743 assessed as growth inhibition at 10 ug/ml after 12 days by nitrate reductase assay relative to control; format: functional; details: BCG str. ATCC 35743, 288 h
[2] = test system: Mycobacterium tuberculosis variant bovis; assay: Antitubercular activity against dormant stage of Mycobacterium bovis BCG ATCC 35743 by two fold dilution technique; format: functional; details: BCG str. ATCC 35743
How it was run: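 MIC against dormant-stage bacilli, read out by XTT reduction menadione assay (XRMA), with rifampicin MIC determined the same way as reference.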

[3] = test system: Mycobacterium tuberculosis variant bovis; assay: Antitubercular activity against dormant stage of Mycobacterium bovis BCG ATCC 35743 assessed as growth inhibition at 3 ug/ml after 12 days by nitrate reductase assay relative to control; format: functional; details: BCG str. ATCC 35743, 288 h
[4] = test system: Mycobacterium tuberculosis variant bovis; assay: Antitubercular activity against dormant stage of Mycobacterium bovis BCG ATCC 35743 assessed as growth inhibition at 30 ug/ml after 12 days by nitrate reductase assay relative to control; format: functional; details: BCG str. ATCC 35743, 288 h
[5] = test system: Mycobacterium tuberculosis variant bovis; assay: Antitubercular activity against dormant stage of Mycobacterium bovis BCG ATCC 35743 after 12 days by nitrate reductase assay; format: functional, organism-based; details: BCG str. ATCC 35743, 288 h
[6] = test system: Mycobacterium tuberculosis variant bovis; assay: Potency index, ratio of rifampicin MIC to test compound MIC for dormant stage of Mycobacterium bovis BCG ATCC 35743; format: functional, BCG str. ATCC 35743

In the case of `Cc1nc(C)c(-c2nn(-c3ccc(F)cc3)cc2/C=C/C(=O)c2c(O)cc(C)c(Cl)c2C)s1`, the inhibition at 10 µg/mL [1] is reported as 4.19%, the MIC90 [2] is reported as > 30 µg/mL and the inhibition at 3 µg/mL [3] is reported as 8.39%. The inhibition at 30 µg/mL [4] was 9.91% and the IC50 [5] was > 30 µg/mL.
`Cc1nc(C)c(-c2nn(-c3ccc(F)cc3)cc2/C=C/C(=O)c2cc(Cl)ccc2O)s1` was tested, and the inhibition at 10 µg/mL [1] was 5.45%, the MIC90 [2] was > 30 µg/mL and the inhibition at 3 µg/mL [3] was 5.71%. For the same molecule, the inhibition at 30 µg/mL [4] was 19.6% and the IC50 [5] was > 30 µg/mL.
In the case of `Cc1nc(C)c(-c2nn(-c3ccc(F)cc3)cc2/C=C/C(=O)c2cc(Br)ccc2O)s1`, the inhibition at 10 µg/mL [1] is reported as 16.4%, the MIC90 [2] is reported as > 30 µg/mL and the inhibition at 3 µg/mL [3] is reported as 5.7%. The inhibition at 30 µg/mL [4] was 19.2% and the IC50 [5] was > 30 µg/mL.
With `Cc1ccc(O)c(C(=O)/C=C/c2cn(-c3ccc(F)cc3)nc2-c2sc(C)nc2C)c1` the inhibition at 10 µg/mL [1] was 85.2%, the MIC90 [2] was 16.2 µM and the inhibition at 3 µg/mL [3] was 60.9%. It also gave an inhibition at 30 µg/mL [4] of 96.9% and an IC50 [5] of 1.59 µM.
In the case of `Cc1ccc(O)c(C2=NNC(c3cn(-c4ccc(F)cc4)nc3-c3sc(C)nc3C)C2)c1` (stereo not drawn), the inhibition at 10 µg/mL [1] is reported as 82.7%, the MIC90 [2] is reported as 63.1 µM and the inhibition at 3 µg/mL [3] is reported as 33%. The inhibition at 30 µg/mL [4] was 97.5% and the IC50 [5] was 46.4 µM.
For `Cc1nc(C)c(-c2nn(-c3ccc(F)cc3)cc2C2CC(c3cc(Br)ccc3O)=NN2)s1` (stereo not drawn), the Ratio [6] was 4, the inhibition at 10 µg/mL [1] was 98.7% and the MIC90 [2] was 0.39 µM. It also gave an inhibition at 3 µg/mL [3] of 96.2%, an inhibition at 30 µg/mL [4] of 99.5% and an IC50 [5] of 5.79 µM.
With `Cc1nc(C)c(-c2nn(-c3ccc(F)cc3)cc2C2CC(c3c(O)cc(C)c(Cl)c3C)=NN2)s1` (stereo not drawn) the inhibition at 10 µg/mL [1] was 98%, the MIC90 [2] was 4.55 µM and the inhibition at 3 µg/mL [3] was 89%. For the same molecule, the inhibition at 30 µg/mL [4] was 98.4% and the IC50 [5] was 5.04 µM.
In the case of `Cc1ccc2oc(-c3cn(-c4ccc(F)cc4)nc3-c3sc(C)nc3C)cc(=O)c2c1`, the inhibition at 10 µg/mL [1] is reported as 96.6%, the MIC90 [2] is reported as 1.18 µM and the inhibition at 3 µg/mL [3] is reported as 97.6%. The inhibition at 30 µg/mL [4] was 95.6% and the IC50 [5] was 5.89 µM.
`Cc1nc(C)c(-c2nn(-c3ccc(F)cc3)cc2-c2cc(=O)c3cc(Cl)c(C)cc3o2)s1` gave an inhibition at 10 µg/mL [1] of 98.9%, an MIC90 [2] of 2.85 µM and an inhibition at 3 µg/mL [3] of 99.7%. The inhibition at 30 µg/mL [4] was 98.2% and the IC50 [5] was 3.69 µM.
`Cc1nc(C)c(-c2nn(-c3ccc(F)cc3)cc2/C=C/C(=O)c2cc(Cl)cc(Cl)c2O)s1` was tested, and the inhibition at 10 µg/mL [1] was 10.1%, the MIC90 [2] was > 30 µg/mL and the inhibition at 3 µg/mL [3] was 8.72%. For the same molecule, the inhibition at 30 µg/mL [4] was 29.8% and the IC50 [5] was > 30 µg/mL.
Work on `Cc1nc(C)c(-c2nn(-c3ccc(F)cc3)cc2C2CC(c3cc(Cl)ccc3O)=NN2)s1` (stereo not drawn) yielded an inhibition at 10 µg/mL [1] of 99.7%, an MIC90 [2] of 1.54 µM and an inhibition at 3 µg/mL [3] of 99.2%. The inhibition at 30 µg/mL [4] was 99.7% and the IC50 [5] was 2.48 µM.
In the case of `Cc1nc(C)c(-c2nn(-c3ccc(F)cc3)cc2/C=C/C(=O)c2cc(Cl)c(C)cc2O)s1`, the inhibition at 10 µg/mL [1] is reported as 52.8%, the MIC90 [2] is reported as 6.85 µM and the inhibition at 3 µg/mL [3] is reported as 8.47%. It also gave an inhibition at 30 µg/mL [4] of 97.2% and an IC50 [5] of 0.79 µM.
Molecule `Cc1nc(C)c(-c2nn(-c3ccc(F)cc3)cc2C2CC(c3cc(Cl)c(C)cc3O)=NN2)s1` (stereo not drawn) has an inhibition at 10 µg/mL [1] of 89.7%, an MIC90 [2] of 4.77 µM and an inhibition at 3 µg/mL [3] of 69.6%. The inhibition at 30 µg/mL [4] was 98.5% and the IC50 [5] was 9.65 µM.
In the case of `CO[C@H]1/C=C/O[C@@]2(C)Oc3c(C)c(O)c4c(O)c(c(/C=N/N5CCN(C)CC5)c(O)c4c3C2=O)NC(=O)/C(C)=C\C=C\[C@H](C)[C@H](O)[C@@H](C)[C@@H](O)[C@@H](C)[C@H](OC(C)=O)[C@@H]1C` [RIFAMPIN], the MIC90 [2] is reported as 0.98 µM and the IC50 [5] is reported as 0.91 µM.
